Here are results for eleven compounds from ChEMBL document CHEMBL1147806, “Structure-activity relationship studies on UK-2A, a novel antifungal antibiotic from Streptomyces sp. 517-02. Part 5: Roles of the 9-membered dilactone-ring moiety in respiratory inhibition” (2006).

The subject of one assay is Rhodotorula mucilaginosa. In words: Antifungal activity against Rhodotorula mucilaginosa IFO 0001. Type of assay: functional. The method in brief: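 Compounds dissolved in DMF; MIC by serial 2-fold agar dilution on Sabouraud dextrose agar, read after 48 h cultivation at 25 °C.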
The species entered for the next assay is Bos taurus. Description: Respiratory inhibition in bovine heart submitochondrial particles. Type of assay: functional. Summed up: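 Bovine heart submitochondrial particles prepared by the Matsuno-Yagi and Hatefi method; uncoupler-stimulated respiration with 10 mM succinate as substrate, oxygen consumption followed by oxygen electrode at 25 °C.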

As a reminder, the MIC is the least concentration at which growth counts as inhibited. Read a high MIC as a less susceptible organism.

≈ marks a conversion by molar mass, not a printed value.

In the assay with Rhodotorula mucilaginosa, `CCCCCOC(=O)CC[C@H](NC(=O)c1nccc(OC)c1O)C(=O)OCCCCC` returned an MIC of 12.5 µg/mL (≈ 28.5 µM).

With `COc1ccnc(C(=O)N[C@H]2COC(=O)[C@H](Cc3ccccc3)[C@@H](OC(=O)C(C)C)[C@H](C)OC2=O)c1O`, the minimum inhibitory concentration (MIC) with Rhodotorula mucilaginosa was less than 0.1 µg/mL. The compound also had a pI50 in the assay listed under Bos taurus of 6.

For the compound `CCCCCCCOC(=O)CC[C@H](NC(=O)c1nccc(OC)c1O)C(=O)OCCCCCCC`, 50 µg/mL (≈ 101 µM) was the least that counted as inhibitory in the assay on Rhodotorula mucilaginosa (MIC).

In the assay on Rhodotorula mucilaginosa, `CCCCCCOC(=O)CC[C@H](NC(=O)c1nccc(OC)c1O)C(=O)OCCCCCC` had an MIC of 3.13 µg/mL (≈ 6.71 µM). The same compound registered a pI50 in the assay listed under Bos taurus of 6.

In the assay with Rhodotorula mucilaginosa, `CCCCCCOC(=O)CC[C@@H](NC(=O)c1nccc(OC)c1O)C(=O)OCCCCCC` displayed an MIC of 100 µg/mL (≈ 214 µM).

`CCCCCCOC(=O)CC[C@H](NC(=O)c1cccc(NC=O)c1O)C(=O)OCCCCCC` returned an MIC against Rhodotorula mucilaginosa of more than 100 µg/mL. The pI50 in the assay filed under Bos taurus stood at 7.1.

The compound `CCCCCCOC(=O)C[C@H](NC(=O)c1nccc(OC)c1O)C(=O)OCCCCCC` displayed an MIC with Rhodotorula mucilaginosa of 100 µg/mL (≈ 221 µM).

With `CCCCCCOC(=O)C[C@H](NC(=O)c1ccc(OC)c(OC)c1O)C(=O)OCCCCCC`, the minimal inhibitory concentration (MIC) with Rhodotorula mucilaginosa is more than 100 µg/mL. For the same compound, in the assay filed under Bos taurus, the pI50 was 4.9.

As for `CCCC[C@H]1C(=O)O[C@H](C)[C@H](NC(=O)c2cccc(NC=O)c2O)C(=O)O[C@@H](C)[C@@H]1OC(=O)CC(C)C` [ANTIMYCIN A3], the MIC with Rhodotorula mucilaginosa stood at 0.39 µg/mL (≈ 0.749 µM). In addition, the pI50 in the assay filed under Bos taurus is reported as 7.4.

`CCCCCCCCOC(=O)CC[C@H](NC(=O)c1nccc(OC)c1O)C(=O)OCCCCCCCC` registered an MIC in the assay on Rhodotorula mucilaginosa of more than 100 µg/mL. The pI50 in the assay filed under Bos taurus worked out at 5.7.

In the case of `CCCCCCOC(=O)C[C@H](NC(=O)c1cc(O)c(OC)c(OC)c1O)C(=O)OCCCCCC`, in the assay with Rhodotorula mucilaginosa, the MIC worked out at 100 µg/mL (≈ 201 µM). In the assay listed under Bos taurus, the pI50 stood at 5.
